Several values for one entry are separate records, joined by “and”; a condition that tells them apart may be missing. Identical values can stand only once.
Test system: Fibroblast
Assay: Multiplex assay against human fibroblast
Assay type: toxicity, cell-based
Method in brief: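 Compound was added to live cells that had been stained at seeding with Hoechst33342, BioTracker Green Microtubule Cytoskeleton Dye, MitoTracker Red and Annexin V Alexa Fluor 680, and imaging followed on a CQ1 microscope at 37°C and 5% CO2. CellPathfinder machine-learning gating divided cells into Hoechst high-intensity objects or normal cells, normal cells into healthy, pyknosed or fragmented nuclei, and pyknosed cells into mitotic or apoptotic. Tubulin, mitochondrial-mass and membrane-permeability phenotypes are per cents of healthy-nucleus cells.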

[1] = 12 h, 1 µM, compound concentration 1 uM, replicate 1
[2] = 12 h, 1 µM, compound concentration 1 uM, replicate 2
[3] = 12 h, 10 µM, compound concentration 10 uM, replicate 1
[4] = 12 h, 10 µM, compound concentration 10 uM, replicate 2
[5] = 24 h, 1 µM, compound concentration 1 uM, replicate 1
[6] = 24 h, 1 µM, compound concentration 1 uM, replicate 2
[7] = 24 h, 10 µM, compound concentration 10 uM, replicate 1
[8] = 24 h, 10 µM, compound concentration 10 uM, replicate 2
[9] = 48 h, 10 µM, compound concentration 10 uM, replicate 1
[10] = 48 h, 10 µM, compound concentration 10 uM, replicate 2

COCC(=O)NC/C=C/c1ccc2ncnc(Nc3ccc(Oc4ccc(C)nc4)c(C)c3)c2c1 [CP-724714]
Population Apoptotic (%) [1]: 52% and 82% | Population Fragmented Nuclei (%) [1]: 30% and 25% | Population Healthy Nuclei (%) [1]: 51% and 59% | Population Hoechst High Intensity Objects (%) [1]: 14% and 12% | Population Membrane Permeable-Phenotype (%) [1]: 29% and 10% | Population Mitotic Cells (%) [1]: 47% and 17% | Population Normal (%) [1]: 85% and 87% | Population Pyknosed Nuclei (%) [1]: 18% | Total Cell Count [1]: 245 and 254 | Population Fragmented Nuclei (%) [2]: 50% and 54% | Population Healthy Nuclei (%) [2]: 33% and 20% | Population Hoechst High Intensity Objects (%) [2]: 27% and 42% | Population Membrane Permeable-Phenotype (%) [2]: 22% and 11% | Population Normal (%) [2]: 72% and 57% | Population Pyknosed Nuclei (%) [2]: 15% and 25% | Population Tubulin-Different-Phenotype (%) [2]: 22% and 44% | Total Cell Count [2]: 73 and 76 | Population Apoptotic (%) [3]: 51% | Population Fragmented Nuclei (%) [3]: 33% | Population Healthy Nuclei (%) [3]: 37% | Population Hoechst High Intensity Objects (%) [3]: 14% | Population Membrane Permeable-Phenotype (%) [3]: 14% | Population Mitochondria Different-Phenotype (%) [3]: 50% | Population Mitotic Cells (%) [3]: 48% | Population Normal (%) [3]: 85% | Population Pyknosed Nuclei (%) [3]: 29% | Population Tubulin-Different-Phenotype (%) [3]: 87% | Total Cell Count [3]: 148 | Population Apoptotic (%) [4]: 80% | Population Fragmented Nuclei (%) [4]: 18% | Population Healthy Nuclei (%) [4]: 63% | Population Hoechst High Intensity Objects (%) [4]: 11% | Population Membrane Permeable-Phenotype (%) [4]: 37% | Population Mitochondria Different-Phenotype (%) [4]: 94% | Population Mitotic Cells (%) [4]: 20% | Population Normal (%) [4]: 88% | Population Pyknosed Nuclei (%) [4]: 18% | Population Tubulin-Different-Phenotype (%) [4]: 100% | Total Cell Count [4]: 62 | Population Apoptotic (%) [5]: 58% and 59% | Population Fragmented Nuclei (%) [5]: 30% and 19% | Population Healthy Nuclei (%) [5]: 51% and 62% | Population Hoechst High Intensity Objects (%) [5]: 14% and 11% | Population Mitotic Cells (%) [5]: 41% and 40% | Population Normal (%) [5]: 85% and 88% | Population Pyknosed Nuclei (%) [5]: 17% and 18% | Total Cell Count [5]: 243 and 259 | Population Apoptotic (%) [6]: 37% and 77% | Population Fragmented Nuclei (%) [6]: 55% and 57% | Population Healthy Nuclei (%) [6]: 31% and 21% | Population Hoechst High Intensity Objects (%) [6]: 24% and 51% | Population Membrane Permeable-Phenotype (%) [6]: 16% and 11% | Population Mitochondria Different-Phenotype (%) [6]: 22% and 33% | Population Mitotic Cells (%) [6]: 62% and 22% | Population Normal (%) [6]: 75% and 48% | Population Pyknosed Nuclei (%) [6]: 13% and 21% | Total Cell Count [6]: 77 and 86 | Population Apoptotic (%) [7]: 57% | Population Fragmented Nuclei (%) [7]: 34% | Population Healthy Nuclei (%) [7]: 34% | Population Hoechst High Intensity Objects (%) [7]: 14% | Population Membrane Permeable-Phenotype (%) [7]: 16% | Population Mitochondria Different-Phenotype (%) [7]: 69% | Population Mitotic Cells (%) [7]: 42% | Population Normal (%) [7]: 85% | Population Pyknosed Nuclei (%) [7]: 30% | Population Tubulin-Different-Phenotype (%) [7]: 95% | Total Cell Count [7]: 144 | Population Apoptotic (%) [8]: 60% | Population Fragmented Nuclei (%) [8]: 16% | Population Healthy Nuclei (%) [8]: 54% | Population Hoechst High Intensity Objects (%) [8]: 11% | Population Membrane Permeable-Phenotype (%) [8]: 51% | Population Mitochondria Different-Phenotype (%) [8]: 96% | Population Mitotic Cells (%) [8]: 40% | Population Normal (%) [8]: 88% | Population Pyknosed Nuclei (%) [8]: 28% | Population Tubulin-Different-Phenotype (%) [8]: 100% | Total Cell Count [8]: 60 | Population Apoptotic (%) [9]: 77% | Population Fragmented Nuclei (%) [9]: 35% | Population Healthy Nuclei (%) [9]: 44% | Population Hoechst High Intensity Objects (%) [9]: 14% | Population Membrane Permeable-Phenotype (%) [9]: 10% | Population Mitochondria Different-Phenotype (%) [9]: 41% | Population Mitotic Cells (%) [9]: 22% | Population Normal (%) [9]: 85% | Population Pyknosed Nuclei (%) [9]: 20% | Population Tubulin-Different-Phenotype (%) [9]: 86% | Total Cell Count [9]: 154 | Population Apoptotic (%) [10]: 40% | Population Fragmented Nuclei (%) [10]: 34% | Population Healthy Nuclei (%) [10]: 61% | Population Hoechst High Intensity Objects (%) [10]: 8% | Population Membrane Permeable-Phenotype (%) [10]: 14% | Population Mitochondria Different-Phenotype (%) [10]: 34% | Population Mitotic Cells (%) [10]: 60% | Population Normal (%) [10]: 91% | Population Pyknosed Nuclei (%) [10]: 3% | Population Tubulin-Different-Phenotype (%) [10]: 94% | Total Cell Count [10]: 163

COc1cc2ncnc(Nc3ccc(F)c(Cl)c3)c2cc1NC(=O)/C=C/CN1CCCCC1 [DACOMITINIB ANHYDROUS]
Population Apoptotic (%) [1]: 72% | Population Fragmented Nuclei (%) [1]: 33% | Population Healthy Nuclei (%) [1]: 52% | Population Hoechst High Intensity Objects (%) [1]: 17% | Population Membrane Permeable-Phenotype (%) [1]: 6% | Population Mitochondria Different-Phenotype (%) [1]: 8% | Population Mitotic Cells (%) [1]: 27% | Population Normal (%) [1]: 82% | Population Pyknosed Nuclei (%) [1]: 14% | Population Tubulin-Different-Phenotype (%) [1]: 46% | Total Cell Count [1]: 248 | Population Apoptotic (%) [2]: 66% | Population Fragmented Nuclei (%) [2]: 56% | Population Healthy Nuclei (%) [2]: 36% | Population Hoechst High Intensity Objects (%) [2]: 57% | Population Membrane Permeable-Phenotype (%) [2]: 12% | Population Mitochondria Different-Phenotype (%) [2]: 25% | Population Mitotic Cells (%) [2]: 33% | Population Normal (%) [2]: 42% | Population Pyknosed Nuclei (%) [2]: 6% | Population Tubulin-Different-Phenotype (%) [2]: 25% | Total Cell Count [2]: 103 | Population Apoptotic (%) [3]: 58% | Population Fragmented Nuclei (%) [3]: 30% | Population Healthy Nuclei (%) [3]: 53% | Population Hoechst High Intensity Objects (%) [3]: 14% | Population Membrane Permeable-Phenotype (%) [3]: 7% | Population Mitochondria Different-Phenotype (%) [3]: 3% | Population Mitotic Cells (%) [3]: 41% | Population Normal (%) [3]: 85% | Population Pyknosed Nuclei (%) [3]: 15% | Population Tubulin-Different-Phenotype (%) [3]: 7% | Total Cell Count [3]: 214 | Population Apoptotic (%) [4]: 28% | Population Fragmented Nuclei (%) [4]: 47% | Population Healthy Nuclei (%) [4]: 40% | Population Hoechst High Intensity Objects (%) [4]: 35% | Population Membrane Permeable-Phenotype (%) [4]: 20% | Population Mitochondria Different-Phenotype (%) [4]: 16% | Population Mitotic Cells (%) [4]: 71% | Population Normal (%) [4]: 64% | Population Pyknosed Nuclei (%) [4]: 11% | Population Tubulin-Different-Phenotype (%) [4]: 16% | Total Cell Count [4]: 94 | Population Apoptotic (%) [5]: 72% | Population Fragmented Nuclei (%) [5]: 28% | Population Healthy Nuclei (%) [5]: 54% | Population Hoechst High Intensity Objects (%) [5]: 30% | Population Mitochondria Different-Phenotype (%) [5]: 22% | Population Mitotic Cells (%) [5]: 28% | Population Normal (%) [5]: 69% | Population Pyknosed Nuclei (%) [5]: 17% | Population Tubulin-Different-Phenotype (%) [5]: 46% | Total Cell Count [5]: 210 | Population Apoptotic (%) [6]: 100% | Population Fragmented Nuclei (%) [6]: 51% | Population Healthy Nuclei (%) [6]: 40% | Population Hoechst High Intensity Objects (%) [6]: 57% | Population Membrane Permeable-Phenotype (%) [6]: 5% | Population Mitochondria Different-Phenotype (%) [6]: 16% | Population Mitotic Cells (%) [6]: 0% | Population Normal (%) [6]: 42% | Population Pyknosed Nuclei (%) [6]: 8% | Population Tubulin-Different-Phenotype (%) [6]: 16% | Total Cell Count [6]: 106 | Population Apoptotic (%) [7]: 58% | Population Fragmented Nuclei (%) [7]: 32% | Population Healthy Nuclei (%) [7]: 50% | Population Hoechst High Intensity Objects (%) [7]: 18% | Population Membrane Permeable-Phenotype (%) [7]: 6% | Population Mitochondria Different-Phenotype (%) [7]: 2% | Population Mitotic Cells (%) [7]: 41% | Population Normal (%) [7]: 81% | Population Pyknosed Nuclei (%) [7]: 17% | Population Tubulin-Different-Phenotype (%) [7]: 3% | Total Cell Count [7]: 249 | Population Apoptotic (%) [8]: 33% | Population Fragmented Nuclei (%) [8]: 53% | Population Healthy Nuclei (%) [8]: 36% | Population Hoechst High Intensity Objects (%) [8]: 30% | Population Membrane Permeable-Phenotype (%) [8]: 21% | Population Mitochondria Different-Phenotype (%) [8]: 13% | Population Mitotic Cells (%) [8]: 66% | Population Normal (%) [8]: 69% | Population Pyknosed Nuclei (%) [8]: 9% | Population Tubulin-Different-Phenotype (%) [8]: 17% | Total Cell Count [8]: 91
